Results from ChEMBL document CHEMBL1154621, “Structure-based design of DevR inhibitor active against nonreplicating Mycobacterium tuberculosis” (J Med Chem, 2009).
Activity calls are given as the source filed them. The rule behind the calls is not given here.

Experiments:
[1] = target: T1, DNA-binding transcriptional activator DevR/DosR (Mycobacterium tuberculosis, UniProt P9WMF9); experiment: Inhibition of Mycobacterium tuberculosis phosphorylated DevR binding to fdxA promoter DNA after 10 mins by EMSA
Summary of the method: (§1)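 N-terminal GST-tagged DevR was phosphorylated with acetyl phosphate; DevR~P (1 μM final) was preincubated 10 min at 30 °C with or without compound. ~2 ng 32P end-labelled fdxA promoter PCR probe was added and incubated 30 min on ice in binding buffer. Complexes resolved by gel electrophoresis.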

[2] = target: T1, DNA-binding transcriptional activator DevR/DosR; experiment: Inhibition of DevR region-dependent Rv3134c promoter activity in Mycobacterium tuberculosis H37Rv after 48 hrs by GFP reporter gene assay
Summary of the method: (§2)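 H37Rv carrying DevR-regulated promoter-gfp plasmids, grown in Dubos/Tween/ADC medium to OD595 ~0.4 and diluted to OD ~0.05. Exposed to 2-fold serial compound dilutions from DMSO stocks for 48 h at 37 °C. Fluorescence corrected for vector and compound background. Percent inhibition = [1 - RFUcompound/RFUDMSO] × 100; mean ± SD of three experiments, each in triplicate wells.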

[3] = target: DNA-binding transcriptional activator DevR/DosR (Mycobacterium tuberculosis) (UniProt P9WMF9); experiment: Inhibition of Mycobacterium tuberculosis phosphorylated DevR binding to fdxA promoter DNA at 250 uM after 10 mins by EMSA; summary of the method: as §1
[4] = target: DNA-binding transcriptional activator DevR/DosR (Mycobacterium tuberculosis) (UniProt P9WMF9); experiment: Inhibition of DevR region-dependent Rv3134c promoter activity in Mycobacterium tuberculosis H37Rv at 250 uM after 48 hrs by GFP reporter gene assay; summary of the method: as §2
[5] = system: Mycobacterium tuberculosis; experiment: Inhibition of constitutive sigA promoter activity in Mycobacterium tuberculosis H37Rv; assay type: functional, organism-based
Summary of the method: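 Strains carrying Rv3134c or sigA promoter-gfp were grown in 7H9/Tween/ADC to OD595 ~0.40. Washed twice with PBS, resuspended in PBS (starved) or medium, and diluted to OD595 ~0.02. 1 mL aliquots incubated; 200 μL samples taken weekly to measure GFP fluorescence.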

[6] = system: Mycobacterium tuberculosis; experiment: Antimycobacterial activity against 30 day old non-replicating dormant cultures of Mycobacterium tuberculosis H37Rv assessed as reduction of bacterial viability measured after 11 days by resazurin reduction assay; assay type: functional, organism-based
Summary of the method: (§3)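 H37Rv grown in Dubos medium to OD595 ~0.4, diluted to OD595 0.003; 2 mL aliquots held static in sealed 4 mL tubes for 30 days until hypoxic. Compounds added to these dormant cultures for a further 11 days. Metronidazole and isoniazid were controls. Read by CFU plating of aliquots, then resazurin 0.02% plus Tween-80 20% injected, overnight incubation, resazurin reduction (HyRRA).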

[7] = system: Mycobacterium tuberculosis; experiment: Antimycobacterial activity against 30 day old non-replicating dormant cultures of Mycobacterium tuberculosis H37Rv assessed as revival of bacterial viability exposed for 11 days measured after 30 days post exposure by resazurin reduction assay; assay type: functional, organism-based
Summary of the method: (§4)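 Hypoxic cultures were pelleted at 11000g at the end of exposure (30 days if compound was given on day 0, 41 days if given on day 30). Washed and resuspended in 4 mL 7H9 with 5% OADC and 0.1% Tween-80. Grown aerobically at 190 rpm, 37 °C. Aliquots taken every 5 days; recovery read by resazurin reduction and OD595, scored 1-40 with day 0 = 1.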

[8] = target: DNA-binding transcriptional activator DevR/DosR (Mycobacterium tuberculosis) (UniProt P9WMF9); experiment: Inhibition of Mycobacterium tuberculosis phosphorylated DevR binding to fdxA promoter DNA added before DevR phosphorylation by EMSA
[9] = target: DNA-binding transcriptional activator DevR/DosR (Mycobacterium tuberculosis) (UniProt P9WMF9); experiment: Inhibition of Mycobacterium tuberculosis phosphorylated DevR binding to fdxA promoter DNA added after DevR phosphorylation by EMSA
[10] = target: DNA-binding protein HupB (Mycobacterium tuberculosis (strain ATCC 25177 / H37Ra)) (UniProt A5U6Z7); experiment: Inhibition of Mycobacterium tuberculosis HupB binding to fdxA promoter DNA at 500 uM by EMSA
Summary of the method: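 Purified HupB protein incubated with compound, then ~2 ng 32P-labelled fdxA promoter probe added for 30 min on ice in binding buffer. Complexes resolved by gel shift electrophoresis against positive and negative controls.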

[11] = target: T1, DNA-binding transcriptional activator DevR/DosR; experiment: Inhibition of DevR region-dependent narK2 promoter activity in Mycobacterium tuberculosis H37Rv after 48 hrs by GFP reporter gene assay; summary of the method: as §2
[12] = target: T1, DNA-binding transcriptional activator DevR/DosR; experiment: Inhibition of DevR region-dependent hspX promoter activity in Mycobacterium tuberculosis H37Rv after 48 hrs by GFP reporter gene assay; summary of the method: as §2
[13] = system: Mycobacterium tuberculosis; experiment: Antimycobacterial activity against hypoxic dormant cultures of Mycobacterium tuberculosis H37Rv assessed as reduction of bacterial viability at 131 ug/mL administered on day 0 into hypoxic tubes measured after 30 days by resazurin reduction assay; assay type: functional
Summary of the method: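 H37Rv in Dubos medium at OD595 0.003; 2 mL aliquots in sealed 4 mL tubes held static, compound injected on day 0. Incubated until methylene blue decolorized (anaerobiosis, ~30 days). CFU plating of aliquots, then resazurin 0.02% and Tween-80 20% injected, overnight incubation, viability by resazurin reduction (HyRRA). DMSO control matched.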

[14] = system: Mycobacterium tuberculosis; experiment: Antimycobacterial activity against 30 day old non-replicating dormant cultures of Mycobacterium tuberculosis H37Rv assessed as reduction of bacterial viability at 131 ug/mL measured after 11 days by resazurin reduction assay; assay type: functional, organism-based; summary of the method: as §3
[15] = system: Mycobacterium tuberculosis; experiment: Antimycobacterial activity against hypoxic dormant cultures of Mycobacterium tuberculosis H37Rv assessed as revival of bacterial viability at 131 ug/mL administered on day 0 into hypoxic tubes measured after 30 days under hypoxic conditions by resazurin reduction assay; assay type: functional, organism-based; summary of the method: as §4
[16] = system: Mycobacterium tuberculosis; experiment: Antimycobacterial activity against 30 day old non-replicating dormant cultures of Mycobacterium tuberculosis H37Rv assessed as revival of bacterial viability at 131 ug/mL exposed for 11 days measured after 30 days post exposure by resazurin reduction assay; assay type: functional, organism-based; summary of the method: as §4
[17] = system: Mycobacterium tuberculosis; experiment: Antimycobacterial activity against aerobic Mycobacterium tuberculosis H37Rv by resazurin reduction based REMA assay; assay type: functional, organism-based
Summary of the method: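 Aerobic H37Rv exposed to compounds in triplicate cultures for 7 days. Then 0.02% resazurin and 20% Tween-80 added; after 48 h, blue-to-pink colour change read, with fluorescence at excitation 530 nm, emission 590 nm.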

[18] = system: Mycobacterium tuberculosis; experiment: Antimycobacterial activity against nutrient starvation-induced dormant Mycobacterium tuberculosis H37Rv expressing Rv3134c/sigA promoter driven GFP reporter genes; assay type: functional, organism-based
[19] = target: DNA-binding transcriptional activator DevR/DosR (Mycobacterium tuberculosis) (UniProt P9WMF9); experiment: Inhibition of Mycobacterium tuberculosis phosphorylated DevR binding to fdxA promoter DNA at 500 uM after 10 mins by EMSA; summary of the method: as §1

T1 sequence (P9WMF9 whole entry): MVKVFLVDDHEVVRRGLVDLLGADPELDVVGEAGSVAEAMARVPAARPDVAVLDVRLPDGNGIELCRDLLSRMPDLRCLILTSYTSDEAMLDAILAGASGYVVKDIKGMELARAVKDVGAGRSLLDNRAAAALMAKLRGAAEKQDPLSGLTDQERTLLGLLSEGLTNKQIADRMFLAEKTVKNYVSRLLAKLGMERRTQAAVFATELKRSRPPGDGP
Chain of DNA-binding transcriptional activator DevR/DosR (Mycobacterium tuberculosis) (P9WMF9 whole entry): as above
Chain of DNA-binding protein HupB (Mycobacterium tuberculosis (strain ATCC 25177 / H37Ra)) (A5U6Z7 whole entry): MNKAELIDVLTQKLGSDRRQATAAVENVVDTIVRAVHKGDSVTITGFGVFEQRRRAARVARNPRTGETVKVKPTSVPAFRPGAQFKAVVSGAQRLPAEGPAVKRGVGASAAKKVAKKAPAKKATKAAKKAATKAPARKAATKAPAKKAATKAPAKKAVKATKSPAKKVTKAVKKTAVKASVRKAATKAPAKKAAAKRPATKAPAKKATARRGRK

Structure (SMILES)	IC50 [1]	IC50 [2]	IC50 ([1]; read-out: IC50 (converted)) [µM]	inhibition [4] [%]	IC50 ([2]; read-out: IC50 (converted)) [µM]	Activity [5]	further results
COC(=O)c1ccc(Cl)c(NC(=O)c2ccc(CN3CCOCC3)cc2)c1	Not Active	Not Active					
COc1cc(NC(=O)CCc2ccc(OCc3ccc(Cl)cc3)c(OC)c2)c(OC)cc1Cl			295	50	249	Active	Activity [3]: Active
O=c1[nH]cc(/N=C/c2cc([N+](=O)[O-])ccc2O)c(=O)[nH]1	Not Active	Not Active					
NNC(=O)c1ccncc1							Activity [6]: inactive; Activity [7]: inactive
Cc1ncc([N+](=O)[O-])n1CCO							Activity [6]: Active; Activity [7]: Active
COc1cc(Br)cc(/C=C2/SC(Nc3cccc(C(=O)O)c3)=NC2=O)c1O	Not Active	Not Active					
COc1cc(C(=O)NCC(=O)NN)cc(OC)c1OC	Not Active	Not Active					
COc1cc(NC(=O)c2ccc(-c3cc4ccccc4oc3=O)cc2)ccc1NC(=O)c1ccccc1Cl			< 49.9	50	125	inactive	Activity [3]: Active; Activity [8]: Active; Activity [9]: Active; Activity [10]: inactive; IC50 [11]: < 125 µM; IC50 [12]: < 125 µM; Activity [13]: >99%; Activity [14]: inactive; Activity [15]: Active; Activity [16]: inactive; Activity [17]: inactive; Activity [18]: inactive
O=C(NCc1ccccc1)c1ccccc1NS(=O)(=O)c1ccc2c(c1)OCCO2	Not Active	Not Active					
Cc1cc(=O)[nH]c2sc(C(=O)c3ccc(Br)cc3)c(N)c12	Not Active	Not Active					
COc1cc(NC(=O)c2cc3ccccc3o2)ccc1NC(=O)c1ccccc1Cl			200	30	300	Active	Activity [3]: Active
C=CCc1cc(/C=C2\NC(=O)N(c3ccccc3F)C2=O)cc(OCC)c1O			259	30	311	Active	inhibition [19]: 100%
Nc1nc2c(nc(Br)n2[C@H]2O[C@H](CO)[C@@H](O)[C@@H]2O)c(=O)[nH]1	Not Active	Not Active					
